A word on the apparent Kd: it is the concentration giving half-maximal binding under the conditions of the assay.

This note sets out measurements from the EternaBench riboswitch data.

For the data set, the system named is MS2 coat protein. The experiment in a line: apparent Kd, MS2 coat protein; higher = weaker binding; RNA-MaP array; FMN 200 µM where present. Summed up:
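Green signal was scaled to red-channel RNA signal and control-cluster median Fmax, and the apparent Kd was taken as the median of filtered per-cluster binding-curve fits. The binding series used SNAP-549-labelled MS2 coat protein from 0.7 or 1.5 nM, doubling to 3 µM, on designs transcribed by stalled E. coli RNA polymerase on Illumina sequencing-chip clusters. Each series ran without and then with constant ligand in 100 mM Tris-HCl pH 7.5, 80 mM KCl, 4 mM MgCl2, BSA, DTT, yeast tRNA and Tween-20.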

Setting [1] is: designed as: ON switch for flavin mononucleotide, no ligand.
The mark [2] stands for this setting: ligand present: flavin mononucleotide, designed as: ON switch for flavin mononucleotide.
Setting [3] is: designed as: OFF switch for flavin mononucleotide, no ligand.
Setting [4] is: ligand present: flavin mononucleotide, designed as: OFF switch for flavin mononucleotide.

In the case of “AAUUGGAUCCAGAAGGCAUGGACGACCCGUCACAUUAACAUGAGGAUCACCCAUGUAUAAAGACAUGAGGAUAUGGAUCCUAAA”, the “apparent Kd” value was 25.7 nM under setting [1] and 7.99 nM under setting [2].

With “AACCUACAUGAGGAUCACCCAUGUAAGGAUAUGGCAUGAUUUGCGUCAGCCCGUUAAGUUAGAAGGUGCGUCGG”, the “apparent Kd” value by setting is: under setting [3], 14.8 nM; under setting [4], 16 nM.

Consider “CGUGCACAUGAGGAUCACCCAUGUCGUCGCGAUCAAGGAUAUGAAAGCAGCGUUAUGUUAUCAGAAGGUGAACCUC”, for which the “apparent Kd” value came to 28.1 nM under setting [1] and 21.9 nM under setting [2].

In the case of “UUUGUAAUGUCAGGAUAUAUAAUAAGUCAUACAGUAGAAGGGAUAAUUAUACUCAUGUACAUGAGGAUCACCCAUGUUAAAUAU”, the “apparent Kd” value is, setting by setting: under setting [1], 80.1 nM; under setting [2], 45.6 nM.

For the sequence “UUAUACAUUCGAGGAUAUCGGAGAGAAAUCUUUCGAGAAGGCGAUUCAUGAUGUAUUAUCCUGGACAUGAGGAUCACCCAUGUA”, the “apparent Kd” value under setting [1] was 96.8 nM and the “apparent Kd” value under setting [2] worked out at 76.9 nM.

Take “UUGGACGUCGUAGGAUAUGUAGGAUAUUCCUACAUGAGGAUCACCCAUGUCGACAUGGAAGAAGGACAGAAGGACGAUGUCCAU”: the “apparent Kd” value amounted to 238 nM under setting [1] and 4.22 nM under setting [2].

For “GCCAGUUAUGUAGGAUAUGCGCGGCGAGCCUGUGCAGAAGGACAUGAGGAUCACCCAUGUGUUGCGGUCUGAGUACUGAUCGCC”, the “apparent Kd” value by setting is: under setting [3], 32.9 nM; under setting [4], 208 nM.

Turning to “CAAAGUUGGUAAGGAUAUCCCACAUUAUUCUGACCCGUGCAAGCUACAUGAGGAUCACCCAUGUGGGAGAAGGUGCGUUAUAGA”, the “apparent Kd” value reads like this: under setting [3], 121 nM; under setting [4], 160 nM.

As to “AAAAAACAUGAGGAUCACCCAUGUCCUCGGACAUGAGGAUAUGUACAGACUUCGGUCUGUACAGAAGGCAUGUCUU”, the “apparent Kd” value runs as follows: under setting [1], 302 nM; under setting [2], 308 nM.

For “CUAGUAUAUCAGGAUAUGAUAAUGUGUAGUAUAUCAGAAGGGAUGACAUGAGGAUCACCCAUGUUAAGGGAUGA”, the “apparent Kd” value is, setting by setting: under setting [3], 58.1 nM; under setting [4], 118 nM.

Regarding “ACUGUUUGAUUCCUCUUAUACAUGAGGAUCACCCAUGUUAUCGAGGAUAUGCAUUAGAGUGUUUAGCAGAAGGCGAUGUAAUUC”, the “apparent Kd” value by setting is: under setting [3], 5.89 nM; under setting [4], 12.9 nM.

On to “AAAACAUGAGGAUCACCCAUGUAAAGAACGGUUAAUAAAUGUGAGGAUAUACUAAAAUUUUCGUAGUAGAAGGCACUGGGUACA”, for which the “apparent Kd” value stood at 22.2 nM under setting [1] and 24.8 nM under setting [2].

On to “CCAUAACUGUGAGGAUAUUGUUGCGUUUAGUGACGAGAAGGCAUUCAUGUGAUAUAUACAUACAUGAGGAUCACCCAUGUUGUA”, for which the “apparent Kd” value is, setting by setting: under setting [1], 31 nM; under setting [2], 25.5 nM.

Take “GGAAGUCAAAGACUUCCUUAACGAACAUGAGGAUCACCCAUGUAGGAUAUGCUACUCAAAGAGUAGCAGAAGGACAUGUGUCUU”: the “apparent Kd” value is, setting by setting: under setting [3], 32.1 nM; under setting [4], 168 nM.

Turning to “ACUCUACAUGAGGAUCACCCAUGUUGAGCCCAUCAAGGAUAUGGGUCUUAAUCGCGGGUGCCAGAAGGUGAUGGUU”, the “apparent Kd” value is, setting by setting: under setting [1], 91 nM; under setting [2], 109 nM.

With “AAGGAUCGAGGAUAUACAUAGAUACAGAUUCAUGUAGAACUACAUGAGGAUCACCCAUGUAGAAGGCGAUCCUA”, the “apparent Kd” value is, setting by setting: under setting [3], 38.4 nM; under setting [4], 291 nM.

On to “GACAUACAUGAGGAUCACCCAUGUACAAACGUACAAGGAUAUGUGUGGAAACCGUACUAUACAGAAGGUGUUUGUC”, for which the “apparent Kd” value turned out to be 47.6 nM under setting [1] and 41.5 nM under setting [2].

On to “GUAUCAUACCAAGGAUAUUUAGGACUUGGAUAGACAUGAGGAUCACCCAUGUGGCGUUAGUCACGGGAGAAGGUGGUAUGAUAC”, for which the “apparent Kd” value under setting [1] stood at 103 nM and the “apparent Kd” value under setting [2] is 20.7 nM.

For the sequence “GGCGGCGCGGGCCACCGCAGGACCAGAAGGACAUGAGGAUCACCCAUGUGGCAGAACAGGGCGGUGUAGGAUAUGGCAGGCUCG”, the “apparent Kd” value under setting [3] worked out at 28.8 nM and the “apparent Kd” value under setting [4] was found to be 64.3 nM.

Turning to “CUGAUGUUAGGAUAUCAGGCUGUGCACGAAGACGGGCGGCAUGAGAAGGAACAUGAGGAUCACCCAUGUGACGG”, the “apparent Kd” value is, setting by setting: under setting [3], 36.3 nM; under setting [4], 77.6 nM.

Regarding “ACGGCUAACCCAGUUUAGAUCUCAAGAAGGGUACACUGGGCAAGGUACAUGAGGAUCACCCAUGUACAGGAUAUUGAGAUGAGA”, the “apparent Kd” value was 12.1 nM under setting [3] and 34.1 nM under setting [4].

On to “AACUCACAUGAGGAUCACCCAUGUGAGGAUAUGAUACUAUGUACUUCGGUACAUAGUAUCAGAAGGCAUGUGGA”, for which the “apparent Kd” value runs as follows: under setting [3], 14.4 nM; under setting [4], 18.9 nM.

Regarding “ACAUGCAUUCGAGGAUAUCGGUGAUUAAUUCUACGAGAAGGCGAUUUAAGAUAUAUUGUUUUAGACAUGAGGAUCACCCAUGUA”, the “apparent Kd” value was determined as 29 nM under setting [1] and 23.2 nM under setting [2].

With “AAAAACAGAGGAUAUACAAAAUGAUGACGAAAGUCAUCAAAACAUGAGGAUCACCCAUGUAGAAGGCUGAAAAA”, the “apparent Kd” value is, setting by setting: under setting [3], 25.9 nM; under setting [4], 22.9 nM.

Regarding “AACAAUGGUUAACAUGAGGAUCACCCAUGUUGGAAGCCUUCACAGGAUAUGUAGCGGGCAUACGCACAGAAGGGUGAUCGCGGU”, the “apparent Kd” value is, setting by setting: under setting [1], 37.5 nM; under setting [2], 32.6 nM.

“GGUCAUCAAGUCAGGAUAUCGUCUGGUCGGUCUGGCGAGAAGGGACAUGAGGAUCACCCAUGUCGUCUCAUCAG”: the “apparent Kd” value stood at 15.2 nM under setting [3] and 17.7 nM under setting [4].

For the sequence “CGCUAGUCAGGAUAUACGCACAUGUCACCAGACGUGAAGGGACAUGAGGAUCACCCAUGUAGAAGGGACUAGCC”, the “apparent Kd” value stood at 98.5 nM under setting [3] and 246 nM under setting [4].

Take “UUGUUGUCAGGAUAUCGUUAAUUUAAUUGUUUGUAUUAGUUCGAGAAGGGACAUGAGGAUCACCCAUGUUUUUU”: the “apparent Kd” value under setting [3] is 25.6 nM and the “apparent Kd” value under setting [4] was found to be 51.5 nM.

Consider “GGAUAGGACAGAGGAUAUACGUGCUAGAGAUGCUAGCAAAAUUUCCUCACAUGAGGAUCACCCAUGUAGAAGGCUGUCCUAUCG”, for which the “apparent Kd” value by setting is: under setting [3], 15.8 nM; under setting [4], 393 nM.

“AGUCGGAGCAGAGGAUAUACAUGAGGAUCACCCAUGUAAUAGGAUGAAGCCUGGAAACAGGCAAUGUAGAAGGCUGCUCCGACA”: the “apparent Kd” value runs as follows: under setting [3], 60.1 nM; under setting [4], 589 nM.

For “AAGUCUGGACGAGGAUAUCAGUUGUAUCUAGCAUCAACAUGAGGAUCACCCAUGUUGCAAUAGGGUGAGAAGGCGUUUGGGCAA”, the “apparent Kd” value worked out at 150 nM under setting [1] and 20.6 nM under setting [2].

As to “UGUUGUAUUACAGGAUAUCUAUUGUUAUUAUUUAGAGAAGGGUAUUCACAUGAGGAUCACCCAUGUAUAUACGAGGAAGUUGUG”, the “apparent Kd” value under setting [1] was 45.3 nM and the “apparent Kd” value under setting [2] was determined as 45.5 nM.

In the case of “UGAGCAAGAGGAUAUACAAGGCGACCGUGAGGUCGAGGUUUACAUGAGGAUCACCCAUGUAGAAGGCUUGUUCU”, the “apparent Kd” value came out at 17.2 nM under setting [3] and 38.9 nM under setting [4].

Consider “UCCUACAUGGGAGGAUAUGGGAAGAUACAUGAGGAUCACCCAUGUUUAAGAAUGCCGAGAGGCAACUAGAAGGCCCAUGUAGGU”, for which the “apparent Kd” value by setting is: under setting [1], 876 nM; under setting [2], 54.4 nM.

Consider “UCUUGACAUGAGGAUCACCCAUGUCAGGAUAUAGUAGGACAAAUAAAUAAAAGUUCUACUAGAAGGGAUAUGGG”, for which the “apparent Kd” value worked out at 24.9 nM under setting [3] and 46.8 nM under setting [4].

As to “AACCCUUGUGUUAGGAUAUGUCACUACCAUAUGCGACAGAAGGAACAUGAGGAUCACCCAUGUGAGUUAGCCAA”, the “apparent Kd” value reads like this: under setting [3], 42.8 nM; under setting [4], 91.1 nM.
